For 21 molecules, IC50 and solubility results are on record in ChEMBL document CHEMBL3414536 (Eur J Med Chem, 2015).

The subject of one data set is Hs 683. Kind of data set: Cytostatic activity against human Hs683 cells after 72 hrs by videomicroscopy. It counts as functional, cell-based. Particulars: Hs 683, 72 h.
Data set [1] can be described thus: Aqueous solubility of the compound. The format is physicochemical. Particulars: buffer. In a few lines:
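Solubility measured at pH 7.4, room temperature, by a previously described protocol; reported in µg/ml.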

Another data set has as its system A549. Put plainly: Cytotoxicity against human A549 cells by MTT assay. It counts as functional, cell-based. In a few lines: (§1)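 Human cancer cell lines were cultured for three days with or without compound at 10 nM to 100 µM and read by MTT colorimetric assay. IC50 is the concentration reducing global growth by 50% relative to untreated controls.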
For orientation: Tetrazolium assays rely on reduction of a dye to a coloured formazan, in cell work by metabolically active cells.

Data set [2] in a line: Cytotoxicity against human Hs683 cells by MTT assay. It counts as functional, cell-based. Particulars: Hs 683. In a few lines: as §1
The test system of data set [3] is SK-MEL-28. Kind of data set: Cytotoxicity against human SK-MEL-28 cells by MTT assay. The format is functional, cell-based. In a few lines:
as §1

The nature of data set [4]: Cytotoxicity against human U373 cells by MTT assay. The format is functional, cell-based, U-373MG ATCC. Particulars: U373 MG. In a few lines: as §1
Another data set deals with T98G. Put plainly: Cytotoxicity against human T98G cells by MTT assay. It counts as functional, cell-based. In a few lines: as §1
For data set [5], the system named is SK-MEL-28. Put plainly: Cytostatic activity against human SK-MEL-28 cells after 72 hrs by videomicroscopy. The format is functional, cell-based. Particulars: SK-MEL-28, 72 h.
A short description of data set [6]: Cytostatic activity against human U373 cells after 72 hrs by videomicroscopy. Particulars: U373 MG. It counts as functional, cell-based, U-373MG ATCC.

`Cc1c2c(cc[n+]1CCC(C)C)c1ccc(OCc3ccccc3)cc1n2Cc1ccccc1`: half-maximal inhibition in the data set on Hs 683 (IC50) was put at 0.4 µM.
On to `Cc1c2c(cc[n+]1Cc1ccc(F)cc1)c1ccc(OCc3cccc(F)c3)cc1n2Cc1cccc(F)c1.[Br-]`, for which the solubility (in general, the concentration that dissolves in the medium under given conditions) in data set [1] was 2.4 µg/mL.
Regarding `Cc1c2c(cc[n+]1Cc1ccccc1)c1ccc(OCC3CCCCC3)cc1n2CC1CCCCC1.[Br-]`, the solubility in data set [1] (read-out: solubility) was less than 1.7 µg/mL. Besides, in the data set with Hs 683, 0.4 µM corresponded to half-maximal inhibition (IC50).
`Cc1c2c(cc[n+]1Cc1ccccc1F)c1ccc(OCC3CCCCC3)cc1n2CC1CCCCC1`: the IC50 (commonly the midpoint of a concentration-inhibition curve) in the data set on Hs 683 is 0.3 µM.
Same read-out and setting: with `Cc1c2c(cc[n+]1CCC(C)C)c1ccc(OCCC(C)C)cc1n2CCC(C)C` the figure was 0.3 µM; with `CCCn1c2cc(OCc3ccccc3)ccc2c2cc[n+](Cc3ccccc3F)c(C)c21`, 0.5 µM.
Still for that read-out and setting: with `Cc1c2c(cc[n+]1Cc1ccccc1)c1ccc(OCCC(C)C)cc1n2CCC(C)C` the figure was 3.1 µM; with `Cc1nccc2c3ccc(OCc4cccc(F)c4)cc3n(Cc3cccc(F)c3)c12`, 17 µM.
Take `Cc1c2c(cc[n+]1Cc1ccccc1)c1ccc(OCc3ccccc3)cc1n2Cc1ccccc1.[Br-]`: the solubility in data set [1] (read-out: solubility) amounted to 72.5 µg/mL.
As for `Cc1c2c(cc[n+]1Cc1ccccc1F)c1ccc(OCc3ccccc3)cc1n2Cc1ccccc1`, the IC50 in the data set with Hs 683 came to 0.4 µM.
Regarding `Cc1c2c(cc[n+]1CCC(C)C)c1ccc(OCCC(C)C)cc1n2CCc1nnn[nH]1`, the IC50 (with A549; in data set [2]; in the data set on SK-MEL-28 [3]) was greater than 100 µM in each case.
Regarding `Cc1c2c(cc[n+]1CCC(C)C)c1ccc(OCCO)cc1n2CCO.[Br-]`, the IC50 (with A549; in data set [2]; in [4]; in the data set with SK-MEL-28 [3]) was greater than 100 µM each time. Also, the solubility in data set [1] (read-out: solubility) was greater than 219 µg/mL.
Turning to `Cc1c2c(cc[n+]1CCO)c1ccc(OCCO)cc1n2CCO.[Br-]`, the concentration for half-maximal inhibition (IC50) is 51 µM in the data set with A549, greater than 100 µM in data set [2], greater than 100 µM in [4] and 51 µM in the data set on SK-MEL-28 [3]. Besides, the solubility in data set [1] (read-out: solubility) was greater than 206 µg/mL.
Consider `CCCOc1ccc2c3cc[n+](CC)c(C)c3n(CCC)c2c1.[Br-]`, for which the half-maximal inhibitory concentration (IC50) in the data set with A549 amounted to 0.7 µM; in data set [2] it was 2 µM; in [4], 35 µM; in the data set on SK-MEL-28 [3] it was 8 µM; in the data set on T98G, 22 µM. Moreover, the solubility in data set [1] (read-out: solubility) was 174 µg/mL.
Consider `CCCOc1ccc2c3cc[n+](CCC(C)C)c(C)c3n(CCC)c2c1.[Br-]`, for which the IC50 in the data set with A549 is 2 µM; in [2], 1 µM; in data set [4] it was 22 µM; with SK-MEL-28 [3] it was 3 µM; in the data set on T98G it was 4 µM. In addition, the solubility in data set [1] (read-out: solubility) came out at 196 µg/mL.
As for `CCCn1c2cc(OCc3ccccc3)ccc2c2cc[n+](CC)c(C)c21.[Br-]`, the IC50 with A549 came to 2 µM; in [2], 3 µM; in data set [4], 22 µM; in the data set with SK-MEL-28 [3], 4 µM; in the data set with T98G, 11 µM. For the same molecule, in data set [1] (read-out: solubility), the solubility was found to be 207 µg/mL.
In the case of `CCCn1c2cc(OCc3ccccc3)ccc2c2cc[n+](CCC(C)C)c(C)c21.[Br-]`, the IC50 worked out at 0.3 µM in the data set on A549; 1 µM in the data set with SK-MEL-28 [5]; 0.3 µM in [2]; 2 µM in data set [4]; 1 µM in the data set with SK-MEL-28 [3]; 1.5 µM in the data set on T98G. The IC50 (in data set [6]; in the data set with Hs 683) was 1 µM each time. The solubility in data set [1] (read-out: solubility) came to 164 µg/mL.
As for `CCCn1c2cc(OCc3ccccc3)ccc2c2cc[n+](CC(C)C)c(C)c21.[Br-]`, the 50% inhibitory concentration (IC50) in the data set on A549 came out at 0.8 µM; in data set [2], 0.4 µM; in [4] it was 1 µM; in the data set with SK-MEL-28 [3] it was 0.6 µM; with T98G, 3.8 µM. In addition, in data set [1] (read-out: solubility), the solubility came to 207 µg/mL.
`CCCn1c2cc(OCCC(C)C)ccc2c2cc[n+](CC)c(C)c21.[Br-]`: the IC50 in the data set on A549 amounted to 0.2 µM; in the data set on SK-MEL-28 [5], 1 µM; in [2], 0.09 µM; in data set [4], 0.6 µM; in the data set on SK-MEL-28 [3], 1 µM; in the data set with T98G it was 0.9 µM. Besides, the IC50 (in data set [6]; in the data set on Hs 683) was 1 µM throughout. In addition, the solubility in data set [1] (read-out: solubility) was determined as 186 µg/mL.
With `CCCn1c2cc(OCCC(C)C)ccc2c2cc[n+](CCC)c(C)c21.[Br-]`, the 50% inhibitory concentration (IC50) in the data set with A549 stood at 0.3 µM; in [2], 0.04 µM; in data set [4], 0.6 µM; in the data set on SK-MEL-28 [3], 0.9 µM; in the data set on T98G, 1.2 µM. The solubility in data set [1] (read-out: solubility) turned out to be 185 µg/mL.
As for `Cc1c2c(cc[n+]1CC(=O)c1ccccc1)c1ccc(OCc3ccccc3)cc1n2Cc1ccccc1`, it took 26 µM to reach half-maximal inhibition with Hs 683 (IC50).
